Experimental data published in ChEMBL document CHEMBL3588831, “Synthesis and in Vivo Evaluation of [123I]Melanin-Targeted Agents” (J Med Chem, 2015).

Assays:
[1] = Retention time of the compound by HPLC method; type: physicochemical
[2] = Drug distribution in thyroid gland of C57BL/6J mouse bearing mouse B16F0 cells at 18 to 20 MBq, iv after 72 hrs by SPECT imaging study; type: ADME, organism-based; settings: in vivo
Procedure, shortened: (§1)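 Female C57BL/6J mice (5–6 weeks) were inoculated s.c. on the left flank with 3 × 10^5 B16F0 cells in PBS and used after 11 days, with tumors 2–12 mm. Each received 18–20 MBq in 100 μL by lateral tail vein (n = 3 per tracer). Planar SPECT was done under isoflurane at 10–60 min, 3, 6, 24, 48 and 72 h. ROI pixel values were decay-corrected.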

Brain [3] = test: Drug distribution in brain of C57BL/6J mouse bearing mouse B16F0 cells at 18 to 20 MBq, iv measured over 72 hrs by SPECT imaging study; type: ADME, organism-based; settings: in vivo
Procedure, shortened: (§2)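 Female C57BL/6J mice bearing s.c. B16F0 tumors (11 days growth) received 18−20 MBq in 100 μL via lateral tail vein (n = 3). Isoflurane anesthesia (5% induction, 2−2.5% maintenance) on a 37 °C heating pad. Planar γ-camera imaging at 10−60 min (5 min frames), 3 and 6 h, 24, 48 and 72 h. Radioactivity localization assessed visually.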

[4] = Drug distribution in eyes of C57BL/6J mouse bearing mouse B16F0 cells at 18 to 20 MBq, iv measured over 72 hrs by SPECT imaging study; type: ADME, organism-based, Eye; settings: in vivo; procedure, shortened: as §1
[5] = Drug distribution in thyroid gland of C57BL/6J mouse bearing mouse B16F0 cells at 18 to 20 MBq, iv after 24 hrs by SPECT imaging study; type: ADME, organism-based; settings: in vivo; procedure, shortened: as §1
[6] = Drug distribution in thyroid gland of C57BL/6J mouse bearing mouse B16F0 cells at 18 to 20 MBq, iv after 3 hrs by SPECT imaging study; type: ADME, organism-based; settings: in vivo; procedure, shortened: as §1
Brain [7] = test: Drug distribution in brain of C57BL/6J mouse bearing mouse B16F0 cells at 18 to 20 MBq, iv within 1 hr by SPECT imaging study; type: ADME, organism-based; settings: in vivo; procedure, shortened: as §2

SMILES | Retention_time [1] [min] | Drug uptake [2] | Drug uptake (Brain [3]) | Drug uptake [4] | Drug uptake [5] | Drug uptake [6] | Drug uptake (Brain [7])
O=C(c1cccnc1)N1CCN(Cc2ccc([123I])cc2)CC1 | 16 |  | Not Active | Active | Active |  | 
CCN(CC)CCNC(=O)c1cnc2cc([123I])ccc2n1 | 15.7 |  | Active | Active |  | Active | Active

Results, then the compound that gave them:

Retention_time [1] [min] | Drug uptake [2] | Drug uptake (Brain [3]) | Drug uptake [4] | Drug uptake [5] | Drug uptake [6] | Drug uptake (Brain [7]) | SMILES
15.9 | Active | Not Active | Active |  |  |  | O=C1c2ccccc2CN1CC(=O)N1C[C@@H]2C[C@H]1CN2Cc1ccc([123I])cc1
14.5 | Active | Not Active | Active |  |  |  | O=C(CN1Cc2ccccc2C1=O)N1CCCN(Cc2ccc([123I])cc2)CC1
17.3 |  | Not Active | Active |  |  |  | O=C(CN1Cc2ccccc2C1=O)N1CCN(Cc2ccc([123I])cc2)CC1
